Assay outcomes deposited in PubChem BioAssay by several laboratories.
In the library only some 4.6% were active in any assay of this set; here they are far more common.
FAS TE block – FAS thioesterase domain inhibitors, primary screen, biochemical, fluorescence intensity, uHTS | 360,000 tested, 0.67% active | Fatty acid synthase (Homo sapiens), P49327 | AID 602261, 2012 | recombinant FAS-TE, OMFH fluorogenic substrate, fluorescence endpoint | inhibition, % at 15 µM;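 active = compounds whose normalised, plate-corrected inhibition of enzyme fluorescence in the single-dose primary screen is 50% or more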;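 also: 0% = DMSO with enzyme and 100% = substrate without enzyme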
Target sequence (P49327 whole entry, looked up, the tested form may be a part): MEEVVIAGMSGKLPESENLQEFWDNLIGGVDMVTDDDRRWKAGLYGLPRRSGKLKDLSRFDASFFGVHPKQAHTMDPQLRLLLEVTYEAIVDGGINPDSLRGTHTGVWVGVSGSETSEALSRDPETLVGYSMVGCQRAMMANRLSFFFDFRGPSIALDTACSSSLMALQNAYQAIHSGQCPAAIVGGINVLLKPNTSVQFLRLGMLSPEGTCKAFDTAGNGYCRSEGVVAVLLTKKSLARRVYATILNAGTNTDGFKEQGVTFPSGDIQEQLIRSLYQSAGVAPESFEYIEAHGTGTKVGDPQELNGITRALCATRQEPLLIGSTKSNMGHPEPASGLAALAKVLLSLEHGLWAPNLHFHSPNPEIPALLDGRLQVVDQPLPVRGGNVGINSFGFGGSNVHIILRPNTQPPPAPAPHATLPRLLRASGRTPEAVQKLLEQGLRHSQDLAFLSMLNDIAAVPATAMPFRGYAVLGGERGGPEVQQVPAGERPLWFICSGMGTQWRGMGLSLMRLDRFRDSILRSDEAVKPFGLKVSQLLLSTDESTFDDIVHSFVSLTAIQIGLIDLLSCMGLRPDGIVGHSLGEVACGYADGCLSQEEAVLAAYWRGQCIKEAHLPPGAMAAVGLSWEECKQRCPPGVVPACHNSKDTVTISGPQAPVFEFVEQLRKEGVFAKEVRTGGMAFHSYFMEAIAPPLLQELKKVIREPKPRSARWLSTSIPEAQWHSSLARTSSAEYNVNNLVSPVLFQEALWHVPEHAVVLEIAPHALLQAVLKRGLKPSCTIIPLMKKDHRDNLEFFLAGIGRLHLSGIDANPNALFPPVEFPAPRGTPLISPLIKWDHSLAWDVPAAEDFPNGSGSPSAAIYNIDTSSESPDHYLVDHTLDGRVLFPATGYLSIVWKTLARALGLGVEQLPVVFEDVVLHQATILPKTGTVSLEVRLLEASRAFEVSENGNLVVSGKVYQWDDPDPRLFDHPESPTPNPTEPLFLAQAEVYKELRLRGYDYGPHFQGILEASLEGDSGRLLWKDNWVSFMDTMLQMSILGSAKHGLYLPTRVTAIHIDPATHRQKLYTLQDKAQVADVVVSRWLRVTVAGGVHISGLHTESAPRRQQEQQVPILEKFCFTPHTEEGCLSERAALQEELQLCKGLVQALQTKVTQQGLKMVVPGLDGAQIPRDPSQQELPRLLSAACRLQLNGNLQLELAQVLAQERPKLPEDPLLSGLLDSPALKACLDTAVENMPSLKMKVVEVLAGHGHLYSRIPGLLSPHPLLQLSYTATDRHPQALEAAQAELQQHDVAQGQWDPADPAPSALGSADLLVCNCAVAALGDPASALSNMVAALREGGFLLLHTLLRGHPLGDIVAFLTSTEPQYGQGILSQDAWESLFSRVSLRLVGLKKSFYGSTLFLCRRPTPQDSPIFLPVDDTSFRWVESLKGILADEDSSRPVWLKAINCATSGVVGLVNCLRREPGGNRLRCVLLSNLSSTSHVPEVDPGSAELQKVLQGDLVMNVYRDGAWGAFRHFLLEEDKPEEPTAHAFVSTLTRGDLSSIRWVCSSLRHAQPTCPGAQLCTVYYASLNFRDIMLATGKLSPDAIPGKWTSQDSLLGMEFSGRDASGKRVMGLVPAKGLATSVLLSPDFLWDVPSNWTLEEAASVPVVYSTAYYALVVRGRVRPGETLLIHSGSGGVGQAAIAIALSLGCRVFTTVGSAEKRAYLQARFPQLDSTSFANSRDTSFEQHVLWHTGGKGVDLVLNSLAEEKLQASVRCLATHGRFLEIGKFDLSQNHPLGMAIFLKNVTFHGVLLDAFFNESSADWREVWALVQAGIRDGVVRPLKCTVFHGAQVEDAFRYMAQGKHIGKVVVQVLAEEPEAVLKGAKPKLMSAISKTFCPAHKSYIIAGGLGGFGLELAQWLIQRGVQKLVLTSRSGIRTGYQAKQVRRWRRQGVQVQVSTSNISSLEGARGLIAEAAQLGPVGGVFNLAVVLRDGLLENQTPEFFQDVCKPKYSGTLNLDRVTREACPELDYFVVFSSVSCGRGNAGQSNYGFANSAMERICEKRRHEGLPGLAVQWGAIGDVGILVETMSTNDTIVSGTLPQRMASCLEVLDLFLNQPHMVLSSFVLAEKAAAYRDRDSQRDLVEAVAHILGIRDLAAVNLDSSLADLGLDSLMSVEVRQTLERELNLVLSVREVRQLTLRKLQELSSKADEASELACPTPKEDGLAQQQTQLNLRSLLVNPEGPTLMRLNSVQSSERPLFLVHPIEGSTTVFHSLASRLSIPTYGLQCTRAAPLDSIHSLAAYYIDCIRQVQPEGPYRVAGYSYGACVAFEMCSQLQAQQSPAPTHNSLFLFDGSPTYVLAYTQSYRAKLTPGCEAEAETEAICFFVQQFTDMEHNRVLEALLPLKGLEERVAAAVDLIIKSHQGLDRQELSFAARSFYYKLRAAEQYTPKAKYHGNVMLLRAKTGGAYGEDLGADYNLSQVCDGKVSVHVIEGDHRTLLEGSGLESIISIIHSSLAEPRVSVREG
UCH37 DUB inh – inhibitors of human UCH37 deubiquitinase, primary screen, biochemical, Ub-AMC cleavage, fluorescence; 330,000 tested, 0.33% active; inhibition, % (no concentration beside the values); purified proteasome/UCH37; AID 588478, 2011; Ubiquitin carboxyl-terminal hydrolase isozyme L5 (Homo sapiens), Q9Y5K5;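 active = mean inhibition over replicate wells above about 20%, limit read from the data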;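 also: 0% = compound-free wells with enzyme and 100% = wells lacking proteasome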
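Reagent: Ub-AMC substrate; assay system: Proteasome-associated human UCH37 deubiquitinase; controls: no-proteasome and no-compound wells; read-out: % inhibition of Ub-AMC cleavage fluorescence; timing: 30 min preincubation with enzyme, 25 min cleavage at room temperature; signal: AMC fluorescence from Ub-AMC cleavage, excitation 355 nm, emission 460 nm; buffer or medium: Tris-HCl pH 7.4 plus ovalbumin, ATP-MgCl2, DTT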
ALR H2O2 inh – inhibitors of human ALR sulfhydryl oxidase, primary screen, biochemical, H2O2 detection, HRP-luminol luminescence, single point | FAD-linked sulfhydryl oxidase ALR (Homo sapiens), P55789 | AID 485317, 2010 | purified ALR, DTT oxidation | 290,000 tested, 3.8% active | inhibition, % (test concentration not listed);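 active = mean replicate inhibition above about 79%, with every replicate also reaching it, limit read from the data; inconclusive = only one of the two criteria met; inactive = mean below limit and not every replicate reaching it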
PfM18AAP inh-1 – PfM18AAP inhibitors, malaria aminopeptidase, primary screen, biochemical, QFRET, recombinant enzyme; M18 aspartyl aminopeptidase (Plasmodium falciparum 3D7); H-Glu-NHMec fluorogenic cleavage; inhibition, % at 7.35 µM; 290,000 tested, 1.2% active; AID 1822, 2009;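 active = inhibition above the campaign mean inhibition over all tested compounds plus 3 SD, cut at about 28% in these data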;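 also: 0% = plate median of test compound wells and 100% = 2 mM ZnCl2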
Rtt109 HAT inh – inhibitors of C. albicans Rtt109/Vps75 HAT, primary screen, biochemical, ThioGlo CoA-SH fluorescence, plate reader; Histone acetyltransferase RTT109 (Candida albicans (strain SC5314 / ATCC MYA-2876)), …; purified Rtt109/Vps75, 4 h; inhibition, % at 34.9 µM; 330,000 tested, 0.16% active; AID 540336, 2011;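 active = inhibition of at least 50% in every replicate; inconclusive = best replicate reaches 50% inhibition but some replicates fall short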
HDAC3 inhib – HDAC3 deacetylase inhibitors, primary screen, biochemical, fluorescence, cell-free homogeneous; recombinant HDAC3, fluorogenic peptide/trypsin coupled; AID 2718, 2010; inhibition, % at 8.3 µM; 320,000 tested, 0.15% active; Histone deacetylase 3 (Homo sapiens), O15379; in the data active = inhibition above about 26%, passing the limit was not always enough; inconclusive = no clear call, values can overlap the other calls
PfM18AAP inh-2 – PfM18AAP inhibitors, malaria aminopeptidase, confirmation, biochemical, QFRET, recombinant enzyme, triplicate. shares compounds with PfM18AAP inh-1. H-Glu-NHMec fluorogenic cleavage. inhibition, % at 7.35 µM. 2,400 tested, 28% active;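 active = mean inhibition over replicate wells above the hit cutoff set for the earlier primary screen, cut at about 29% in these data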;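 also: 0% = median of test compound wells and 100% = 2 mM ZnCl2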
CTSL1 confirm – cathepsin L1 inhibitors, retest, confirmation, counter-screen for PFM18AAP inhibitor project, biochemical, QFRET, triplicate; 2,400 tested, under 10 active; purified cathepsin L1, Z-Leu-Arg-MCA fluorescence; shares compounds with PfM18AAP inh-1; AID 2178, 2009; inhibition, % at 5.96 µM;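 active = average inhibition across replicates above the hit cutoff set in the earlier primary screen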;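 also: 0% = median of test compound wells and 100% = Z-Phe-Ala-diazomethylketone 1 µM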
* marks the source's active call; other numbers are inactive results; u = inconclusive; x = no result given.

SMILES	FAS TE block	UCH37 DUB inh	ALR H2O2 inh	PfM18AAP inh-1	Rtt109 HAT inh	HDAC3 inhib	PfM18AAP inh-2	CTSL1 confirm
CC(=O)NN1C(=O)c2ccccc2NC1c1ccccc1O (stereo unspecified)	-7	-418	x	42*	-16	-13	12	-2
O=C1OC(c2ccccc2)=N/C1=C/c1cccc(OC(=O)c2cccs2)c1	36	-7	10	-9	-2	-7	x	x
CCOC(=O)C1CCCN(C(=O)Cn2sc3nc(C)cc(C)c3c2=O)C1 (stereo unspecified)	-7	8	35	59*	-1	5	24	-4
Cc1cc(C(=O)CSc2ncn[nH]2)c(C)n1-c1cccc(S(=O)(=O)N2CCOCC2)c1	-27	2	5	46*	18	1	24	5
Oc1cccc(NC(=S)Nc2ccccc2)c1	-9	4	48	22	5	-5	-47	2
CC(=O)Nc1cccc(C(C)=NNC(=O)c2ccc(CN3CCOCC3)cc2)c1	x	0	x	x	x	x	x	x
Cc1ccc(S(=O)(=O)NNc2nnc(C)c(=O)[nH]2)cc1	-2	0	16	74*	5	7	39*	-5
CC(=NNC(=O)c1cccc(S(=O)(=O)Nc2ccccc2Cl)c1)c1ccc(-n2ccnc2)cc1	x	2	x	x	x	x	x	x
O=C(NN=Cc1cc([N+](=O)[O-])ccc1O)c1ccc(COc2ccc3c(c2)CCC3)o1	x	4	x	x	x	x	x	x
Cc1nn(-c2ccccc2)c(C)c1C=NNC(=O)CSc1nnc(SCc2ccccc2Cl)s1	x	6	x	x	x	x	x	x
COc1cc([N+](=O)[O-])ccc1-c1ccc(/C=N/NC(N)=O)o1	-83	x	17	44*	-6	0	-37	1
FC(F)(F)c1ccccc1NC(=S)NN=C1CCCCCC1	x	2	-13	39*	x	8	-23	-1
CC(=O)Oc1ccc2occ(/C=N/c3cc(=O)[nH]c(=S)[nH]3)c(=O)c2c1	-1	x	22	35*	4	2	11	-8
Cc1cc(C)c2c(=O)n(CC(=O)N3CCC(N4CCCCC4)CC3)sc2n1	-10	4	22	43*	u	19	2	4
Cc1nc2c(cc1C(=O)N/N=C/c1ccc(O)c(O)c1)c(=O)n(C)c(=O)n2C	-9	x	31	62*	-3	5	68*	-1
CC(C)C1=Nc2cccc3cccc(c23)N1	-5	6	x	3	-4	-5	x	x
Cc1ccc(-c2cc([C@H]3[C@@H]4C=CCC[C@@]4(C)C(=O)N3Cc3ccccc3)ccc2F)cc1	29	x	x	x	-2	10	x	x
CCN1C(=O)/C(=C2/SC(C)=C(C)N2CC)SC1=S	-1	0	97*	38*	-3	0	-31	0
CN1CCN(CCn2c(=S)[nH]c3ccccc3c2=O)CC1	-8	1	15	-13	0	5	x	x
CC1(C(=O)CSc2nc3ccccc3[nH]2)CCC(=O)O1 (stereo unspecified)	-8	3	66	-1	-3	-2	x	x
CC(C)CCNC(=S)Nc1ccccn1	-2	3	91*	33*	-27	6	6	2
O=C(Nn1c(O)c(C=C2N=c3ccccc3=N2)sc1=S)c1cccc(Cl)c1	1	7	10	54*	1	-1	-3	-2
Cc1cc(C)c(S(=O)(=O)Nc2ccc(O)c(Sc3ncn[nH]3)c2)c(C)c1	-29	-1	99*	49*	5	7	14	0
